Source: ChEMBL document CHEMBL4371095, “Triazole-Based Inhibitors of the Wnt/β-Catenin Signaling Pathway Improve Glucose and Lipid Metabolisms in Diet-Induced Obese Mice” (J Med Chem, 2019)
pIC50: −log10 of the molar value. Activity calls are given as the source filed them. No cut-off for these calls is given here.

Tests used:
[1] = molecular target: Axin-1 (Homo sapiens) (UniProt O15169); test: Stabilization of Axin1 protein in HEK293 cells assessed as increase in cytoplasmic punctas at 1 uM after 14 hrs by DAPI staining based confocal microscopic method; type: cell-based
In short: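 HEK293 cells on poly-D-lysine slides were treated with 1 μM compound for 14 h. Cells were fixed in 10% formalin for 20 min, permeabilized with methanol, blocked with 5% BSA, stained overnight for Axin1 with secondary antibody for 2 h, counterstained with DAPI, and imaged by confocal microscopy.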

[2] = test system: HEK293; test: Inhibition of LiCl-activated Wnt/beta-catenin/Axin signaling (unknown origin) expressed in HEK293 cells assessed as degradation of beta-catenin by measuring decrease in beta-catenin protein expression after 24 hrs by Western blot method; type: cell-based; settings: Homo sapiens
In short: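 HEK293 cells were treated with compound in the presence of lithium chloride for 24 h. Lysis buffer contained 10 mM HEPES, 100 μM EDTA, 10 mM KCl, 0.5% NP40 and inhibitors. Protein was quantified by BCA, resolved on 10% SDS-PAGE, and immunoblotted for β-catenin.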

[3] = test system: HEK293; test: Inhibition of 25 to 50 mM LiCl activated Wnt/beta-catenin signaling (unknown origin) expressed in HEK293 cells harboring TCF/LEF-responsive luciferase at 0.1 uM preincubated with cells followed by LiCl addition and measured after 24 hrs by luciferase reporter gene assay; type: cell-based; settings: Homo sapiens
[4] = test system: HEK293; test: Inhibition of Wnt/beta-catenin signaling (unknown origin) expressed in HEK293 cells harboring TCF/LEF-responsive luciferase assessed as luminescence at 20 nM measured after 24 hrs by luciferase reporter gene assay relative to control; type: cell-based; set-up: scale not given: the % may be the effect or the level left; settings: Homo sapiens
In short: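 HEK293 cells carrying siRNA knockdown of GSK3β, Axin or CK1α (36 h transfection) were treated with or without 20 nM compound for 24 h. TCF/LEF reporter luminescence was read relative to control, mean ± S.D., n = 3.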

[5] = test system: HEK293; test: Inhibition of Wnt/beta-catenin signaling (unknown origin) expressed in Axin1 knock down HEK293 cells harboring TCF/LEF-responsive luciferase assessed as luminescence at 20 nM measured after 24 hrs by luciferase reporter gene assay relative to control; type: cell-based; set-up: scale not given: the % may be the effect or the level left; settings: Homo sapiens
In short: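 HEK293 cells were transfected with siRNA against GSK3β, Axin or CK1α using RNAiMAX for 36 h. Cells were then treated with or without compound at 20 nM for 24 h, and TCF/LEF luciferase reporter activity was read.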

[6] = Inhibition of Wnt/beta-catenin signaling (unknown origin) expressed in HEK293 cells harboring GSK3B siRNA after 24 hrs by luciferase reporter gene assay; type: cell-based; settings: Homo sapiens, HEK293, 24 h
[7] = molecular target: Axin-1 (Homo sapiens) (UniProt O15169); test: Stabilization of Axin1 in human HuH7 cells assessed as decrease in lipid accumulation at 5 uM after 36 hrs by nile red staining based fluorescence microscopic method; type: cell-based
In short: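 Huh7 cells on collagen I-coated coverslips were treated with 5 μM compound for 36 h, then with 200 μM sodium oleate for a further 12–16 h. Cells were stained with 1 μM Nile red in HBSS for 10 min at 37 °C in the dark and imaged by fluorescence microscopy at 552/636 nm.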

[8] = Half life in mouse at 10 mg/kg, po or 10 mg/kg, iv administered as single dose by LC-MS analysis; type: ADME, organism-based; settings: in vivo
In short: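 Compound was dissolved at 1 mg/ml in 10% Kolliphor EL and 10% polyethylene glycol in saline. Ten mice were split into intravenous and oral groups and given a single 10 mg/kg dose. Tail-vein blood was sampled at several time points and analysed by LC/MS/MS.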

[9] = test system: Mus musculus; test: Decrease in hepatic SCD1 mRNA level in high fat diet fed C57BL/6J mouse at 40 mg/kg, ip administered every 2 days for 11 weeks by qPCR analysis; type: functional, organism-based
In short: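 Male mice, 8 weeks old, fed a 45% kcal fat diet for 6 weeks, then dosed i.p. every 2 days in corn oil vehicle for 11 weeks. Liver mRNA of the indicated genes was quantified at sacrifice; mean ± SEM, n = 5 per group.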

[10] = test system: Mus musculus; test: Effect on hepatic Glp1 mRNA level in normal chow diet fed C57BL/6J mouse at 40 mg/kg, ip administered every 2 days for 11 weeks by qPCR analysis; type: ADME, organism-based; settings: in vivo
In short: (§1)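 Male mice, 8 weeks old, kept on normal chow throughout and dosed i.p. every 2 days in corn oil vehicle for 11 weeks. Body weight gain, liver/body weight ratio, and liver mRNA of the indicated genes were measured at sacrifice; mean ± SEM, n = 5 per group where stated.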

[11] = test system: Mus musculus; test: Effect on hepatic G6pase mRNA level in normal chow diet fed C57BL/6J mouse at 40 mg/kg, ip administered every 2 days for 11 weeks by qPCR analysis; type: ADME, organism-based; settings: in vivo; in short: as §1
[12] = test system: Mus musculus; test: Effect on hepatic SREBP1 mRNA level in normal chow diet fed C57BL/6J mouse at 40 mg/kg, ip administered every 2 days for 11 weeks by qPCR analysis; type: ADME, organism-based; settings: in vivo; in short: as §1
[13] = Toxicity in high fat diet fed C57BL/6J mouse assessed as serum creatinine level at 40 mg/kg, ip administered every 2 days for 11 weeks by Jaffe's reaction analysis (reference value: 0.3 +/- 0.02 mg/dl); type: organism-based; settings: in vivo
[14] = Toxicity in high fat diet fed C57BL/6J mouse assessed as serum LDH level at 40 mg/kg, ip administered every 2 days for 11 weeks (reference value: 469 +/- 67 U/L); type: organism-based; settings: in vivo

Chain of Axin-1 (Homo sapiens) (O15169 whole entry): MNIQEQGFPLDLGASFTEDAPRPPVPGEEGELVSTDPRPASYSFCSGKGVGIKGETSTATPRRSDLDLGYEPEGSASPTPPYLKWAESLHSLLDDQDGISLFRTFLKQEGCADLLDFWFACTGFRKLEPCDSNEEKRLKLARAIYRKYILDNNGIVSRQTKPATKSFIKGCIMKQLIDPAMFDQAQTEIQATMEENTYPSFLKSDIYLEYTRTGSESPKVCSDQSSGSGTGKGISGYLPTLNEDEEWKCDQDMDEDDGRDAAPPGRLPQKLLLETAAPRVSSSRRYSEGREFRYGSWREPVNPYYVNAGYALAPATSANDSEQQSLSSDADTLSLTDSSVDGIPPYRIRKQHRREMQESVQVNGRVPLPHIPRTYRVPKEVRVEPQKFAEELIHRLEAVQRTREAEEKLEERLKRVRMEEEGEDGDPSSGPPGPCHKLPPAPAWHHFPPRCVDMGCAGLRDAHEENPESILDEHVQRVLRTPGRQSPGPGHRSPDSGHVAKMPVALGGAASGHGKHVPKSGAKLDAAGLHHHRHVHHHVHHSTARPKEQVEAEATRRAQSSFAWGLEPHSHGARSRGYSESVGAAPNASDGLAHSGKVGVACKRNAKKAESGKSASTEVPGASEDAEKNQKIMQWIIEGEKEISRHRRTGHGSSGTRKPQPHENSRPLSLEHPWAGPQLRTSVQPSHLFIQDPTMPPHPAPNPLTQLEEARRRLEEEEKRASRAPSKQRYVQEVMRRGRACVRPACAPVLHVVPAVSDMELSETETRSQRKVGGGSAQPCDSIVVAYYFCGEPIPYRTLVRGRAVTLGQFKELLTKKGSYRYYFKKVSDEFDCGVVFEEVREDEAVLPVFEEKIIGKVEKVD

SMILES: Cc1ccccc1-n1nnc(C(=O)Nc2ccc3ccccc3n2)c1C
- Activity [1]: Active
- inhibition [2]: Active
- inhibition [3]: Active
- Activity [4]: 40%
- Activity [5]: 41%
- pIC50 [6]: 7.47
- Activity [7]: Active
- half-life [8]: 2.8 to 3.3 h
- Activity [9]: Active
- Activity [10]: Non-Toxic
- Activity [11]: Non-Toxic
- Activity [12]: Non-Toxic
- Activity [13]: 0.2 mg/dL
- Activity [14]: 313 U/L
